{
  "source": "ChEMBL document CHEMBL5661976",
  "about": "(Cancer Res, 2007)",
  "key": {"[1]": {"system": "HCC827", "assay": "cells", "type": "functional, cell-based", "conditions": "Homo sapiens, HCC827, 72 h"}, "[2]": {"system": "Calu-3", "assay": "cells", "type": "functional, cell-based", "conditions": "Homo sapiens, Calu-3, 72 h"}, "[3]": {"target": "AMP-activated protein kinase, AMPK", "assay": "Inhibition of recombinant AMPK (unknown origin)", "type": "protein-complex assay, Homo sapiens"}, "[4]": {"system": "BaF3", "assay": "cells", "type": "functional, cell-based", "conditions": "Mus musculus, BaF3, 72 h"}, "[5]": {"assay": "Inhibition of recombinant MAPK2/ERK2 (unknown origin)", "set-up": "species or system Homo sapiens"}, "[6]": {"system": "NCI-H3255", "assay": "cells", "type": "functional, cell-based", "conditions": "Homo sapiens, NCI-H3255, 72 h"}, "[7]": {"system": "NIH3T3", "assay": "Inhibition of ERBB2 Ins774YVMA mutant (unknown origin) expressed in mouse NIH3T3 cells assessed as inhibition of ERBB2 phosphorylation at 100 to 10000 nmol/L incubated for 6 hrs by Western blotting analysis", "type": "cell-based", "conditions": "dose 100-10000 nmol/L"}, "[8]": {"target": "Serine/threonine-protein kinase Nek2 (Homo sapiens, UniProt P51955)", "sequence (P51955 whole entry)": "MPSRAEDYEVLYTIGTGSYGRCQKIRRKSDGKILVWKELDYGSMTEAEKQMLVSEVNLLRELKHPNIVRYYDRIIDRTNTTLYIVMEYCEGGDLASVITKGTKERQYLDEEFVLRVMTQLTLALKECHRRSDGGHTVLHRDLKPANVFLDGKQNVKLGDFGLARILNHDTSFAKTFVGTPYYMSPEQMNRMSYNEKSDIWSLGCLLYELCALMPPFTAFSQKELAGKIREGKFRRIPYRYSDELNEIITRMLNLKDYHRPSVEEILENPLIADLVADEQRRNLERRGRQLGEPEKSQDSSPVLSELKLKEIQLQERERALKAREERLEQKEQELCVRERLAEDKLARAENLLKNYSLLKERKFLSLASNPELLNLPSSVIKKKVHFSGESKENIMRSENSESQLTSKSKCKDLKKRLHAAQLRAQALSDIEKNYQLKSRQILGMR", "assay": "Inhibition of recombinant NEK2a (unknown origin)"}, "[9]": {"system": "NCI-H3255GR", "assay": "Induction of apoptosis in human NCI-H3255GR cells assessed as increase in cleavage of PARP at 1 micromol/L incubated for 72 hrs by Western blotting analysis", "type": "functional, cell-based", "conditions": "dose 1.0 µmol/L"}, "[10]": {"system": "HCC4006", "assay": "cells", "type": "functional, cell-based", "conditions": "Homo sapiens, HCC4006, 72 h"}, "[11]": {"system": "BaF3", "assay": "cells", "type": "functional, cell-based", "conditions": "Mus musculus, BaF3, 72 h", "remark": "listed apart in the source"}, "[12]": {"system": "H322", "assay": "cells", "type": "functional, cell-based", "conditions": "Homo sapiens, NCI-H322, 72 h"}, "[13]": {"system": "BaF3", "assay": "cells", "type": "functional, cell-based", "conditions": "Mus musculus, BaF3, 72 h", "remark": "listed apart in the source"}, "[14]": {"system": "HCC827", "assay": "cells", "type": "functional, cell-based", "conditions": "Homo sapiens, HCC827, 72 h", "remark": "listed apart in the source"}, "[15]": {"target": "Mitogen-activated protein kinase 13 (Homo sapiens, UniProt O15264)", "assay": "Inhibition of recombinant SAPK4/p38delta (unknown origin)"}, "[16]": {"target": "Mitogen-activated protein kinase 8 (Homo sapiens, UniProt P45983)", "sequence (P45983 whole entry)": "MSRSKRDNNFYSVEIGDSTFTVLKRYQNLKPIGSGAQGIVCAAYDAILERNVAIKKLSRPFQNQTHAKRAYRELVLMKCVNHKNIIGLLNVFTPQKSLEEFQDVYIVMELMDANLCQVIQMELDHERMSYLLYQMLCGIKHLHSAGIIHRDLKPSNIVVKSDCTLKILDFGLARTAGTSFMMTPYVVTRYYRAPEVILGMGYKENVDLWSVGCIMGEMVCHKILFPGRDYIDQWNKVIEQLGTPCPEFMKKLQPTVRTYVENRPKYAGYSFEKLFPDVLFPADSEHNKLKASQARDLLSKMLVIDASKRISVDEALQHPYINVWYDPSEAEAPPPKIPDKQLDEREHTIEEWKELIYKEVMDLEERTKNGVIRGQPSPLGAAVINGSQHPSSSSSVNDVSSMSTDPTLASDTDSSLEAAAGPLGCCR", "assay": "Inhibition of recombinant SAPK1c (unknown origin)"}, "[17]": {"target": "Ribosomal protein S6 kinase alpha-5 (Homo sapiens, UniProt O75582)", "assay": "Inhibition of recombinant MSK1 (unknown origin)"}, "[18]": {"system": "HCC827", "assay": "Antitumor activity against human HCC827 cells expressing GFP xenografted in nude mouse assessed as inhibition of tumor growth at 10 mg/kg/day, po and measured thrice weekly", "type": "functional, organism-based", "outline": "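Nu/nu mice under 2% isoflurane/oxygen inoculated s.c. in lower-right flank with 5 × 10^6 HCC827-GFP or HCC827-Del/T790M cells in 0.2 mL PBS; randomized at mean tumor 400 to 500 mm3. Daily oral gavage 10 mg/kg/d; caliper volume = length × width² × 0.52; body weight monitored daily; ended when control tumors reached 2000 mm3.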"}, "[19]": {"target": "MAP kinase-activated protein kinase 5 (Homo sapiens, UniProt Q8IW41)", "assay": "Inhibition of recombinant PRAK (unknown origin)"}, "[20]": {"system": "HCC827", "assay": "cells", "type": "functional, cell-based", "conditions": "Homo sapiens, HCC827, 72 h", "remark": "listed apart in the source"}, "[21]": {"system": "BaF3", "assay": "cells", "type": "functional, cell-based", "conditions": "Mus musculus, BaF3, 72 h", "remark": "listed apart in the source"}, "[22]": {"assay": "Inhibition of recombinant PDGF (unknown origin)", "set-up": "species or system Homo sapiens"}, "[23]": {"system": "HCC827", "assay": "cells", "type": "functional, cell-based", "conditions": "Homo sapiens, HCC827, 72 h", "remark": "listed apart in the source"}, "[24]": {"system": "BaF3", "assay": "cells", "type": "functional, cell-based", "conditions": "Mus musculus, BaF3, 72 h", "remark": "listed apart in the source"}, "[25]": {"assay": "cells", "type": "functional, cell-based", "conditions": "Homo sapiens, NCI-H3255GR, 72 h"}, "[26]": {"system": "BaF3", "assay": "cells", "type": "functional, cell-based", "conditions": "Mus musculus, BaF3, 72 h", "remark": "listed apart in the source"}, "[27]": {"target": "Mitogen-activated protein kinase 11 (Homo sapiens, UniProt Q15759)", "sequence (Q15759 whole entry)": "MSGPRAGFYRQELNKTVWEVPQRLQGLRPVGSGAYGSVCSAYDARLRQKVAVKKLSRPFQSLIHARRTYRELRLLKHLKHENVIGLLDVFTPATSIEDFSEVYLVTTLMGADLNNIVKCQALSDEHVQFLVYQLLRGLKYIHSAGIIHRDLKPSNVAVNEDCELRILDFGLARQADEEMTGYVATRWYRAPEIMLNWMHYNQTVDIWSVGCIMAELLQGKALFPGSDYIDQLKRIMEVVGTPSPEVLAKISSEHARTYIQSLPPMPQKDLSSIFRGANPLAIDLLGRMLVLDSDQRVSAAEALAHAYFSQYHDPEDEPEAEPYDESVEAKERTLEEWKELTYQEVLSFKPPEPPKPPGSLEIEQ", "assay": "Inhibition of recombinant SAPK2b/p38beta2 (unknown origin)"}, "[28]": {"target": "cAMP-dependent protein kinase (PKA) (Homo sapiens, UniProt P22694+P17612+P22612)", "assay": "Inhibition of recombinant PKA (unknown origin)", "type": "protein assay"}, "[29]": {"target": "Tyrosine-protein kinase Fes/Fps (Homo sapiens, UniProt P07332)", "sequence (P07332 whole entry)": "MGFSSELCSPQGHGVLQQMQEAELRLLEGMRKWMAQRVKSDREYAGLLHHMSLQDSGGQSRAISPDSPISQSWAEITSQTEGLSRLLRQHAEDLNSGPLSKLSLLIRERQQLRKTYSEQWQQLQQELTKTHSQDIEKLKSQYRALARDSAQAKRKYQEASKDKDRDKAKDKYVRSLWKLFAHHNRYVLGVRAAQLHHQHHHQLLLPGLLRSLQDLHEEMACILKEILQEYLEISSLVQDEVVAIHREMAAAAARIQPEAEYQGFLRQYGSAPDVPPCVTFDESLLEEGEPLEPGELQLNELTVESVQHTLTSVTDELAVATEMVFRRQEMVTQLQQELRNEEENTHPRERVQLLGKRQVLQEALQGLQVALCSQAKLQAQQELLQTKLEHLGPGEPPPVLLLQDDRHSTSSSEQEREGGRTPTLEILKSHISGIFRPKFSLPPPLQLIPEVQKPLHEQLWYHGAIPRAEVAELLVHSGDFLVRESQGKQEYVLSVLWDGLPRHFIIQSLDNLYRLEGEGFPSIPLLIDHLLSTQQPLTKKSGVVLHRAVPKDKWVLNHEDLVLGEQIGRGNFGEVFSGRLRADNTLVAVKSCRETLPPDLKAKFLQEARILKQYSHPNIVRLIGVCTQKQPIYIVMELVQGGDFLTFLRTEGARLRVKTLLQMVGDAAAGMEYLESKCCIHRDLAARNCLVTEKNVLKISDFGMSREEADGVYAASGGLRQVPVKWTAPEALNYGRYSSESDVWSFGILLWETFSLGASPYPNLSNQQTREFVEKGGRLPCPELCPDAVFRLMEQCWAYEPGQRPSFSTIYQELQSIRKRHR", "assay": "Inhibition of recombinant FES (unknown origin)"}, "[30]": {"target": "Dual specificity tyrosine-phosphorylation-regulated kinase 1A (Homo sapiens, UniProt Q13627)", "assay": "Inhibition of recombinant DYRK1a (unknown origin)"}, "[31]": {"target": "Rho-associated protein kinase 2 (Homo sapiens, UniProt O75116)", "sequence (O75116 whole entry)": "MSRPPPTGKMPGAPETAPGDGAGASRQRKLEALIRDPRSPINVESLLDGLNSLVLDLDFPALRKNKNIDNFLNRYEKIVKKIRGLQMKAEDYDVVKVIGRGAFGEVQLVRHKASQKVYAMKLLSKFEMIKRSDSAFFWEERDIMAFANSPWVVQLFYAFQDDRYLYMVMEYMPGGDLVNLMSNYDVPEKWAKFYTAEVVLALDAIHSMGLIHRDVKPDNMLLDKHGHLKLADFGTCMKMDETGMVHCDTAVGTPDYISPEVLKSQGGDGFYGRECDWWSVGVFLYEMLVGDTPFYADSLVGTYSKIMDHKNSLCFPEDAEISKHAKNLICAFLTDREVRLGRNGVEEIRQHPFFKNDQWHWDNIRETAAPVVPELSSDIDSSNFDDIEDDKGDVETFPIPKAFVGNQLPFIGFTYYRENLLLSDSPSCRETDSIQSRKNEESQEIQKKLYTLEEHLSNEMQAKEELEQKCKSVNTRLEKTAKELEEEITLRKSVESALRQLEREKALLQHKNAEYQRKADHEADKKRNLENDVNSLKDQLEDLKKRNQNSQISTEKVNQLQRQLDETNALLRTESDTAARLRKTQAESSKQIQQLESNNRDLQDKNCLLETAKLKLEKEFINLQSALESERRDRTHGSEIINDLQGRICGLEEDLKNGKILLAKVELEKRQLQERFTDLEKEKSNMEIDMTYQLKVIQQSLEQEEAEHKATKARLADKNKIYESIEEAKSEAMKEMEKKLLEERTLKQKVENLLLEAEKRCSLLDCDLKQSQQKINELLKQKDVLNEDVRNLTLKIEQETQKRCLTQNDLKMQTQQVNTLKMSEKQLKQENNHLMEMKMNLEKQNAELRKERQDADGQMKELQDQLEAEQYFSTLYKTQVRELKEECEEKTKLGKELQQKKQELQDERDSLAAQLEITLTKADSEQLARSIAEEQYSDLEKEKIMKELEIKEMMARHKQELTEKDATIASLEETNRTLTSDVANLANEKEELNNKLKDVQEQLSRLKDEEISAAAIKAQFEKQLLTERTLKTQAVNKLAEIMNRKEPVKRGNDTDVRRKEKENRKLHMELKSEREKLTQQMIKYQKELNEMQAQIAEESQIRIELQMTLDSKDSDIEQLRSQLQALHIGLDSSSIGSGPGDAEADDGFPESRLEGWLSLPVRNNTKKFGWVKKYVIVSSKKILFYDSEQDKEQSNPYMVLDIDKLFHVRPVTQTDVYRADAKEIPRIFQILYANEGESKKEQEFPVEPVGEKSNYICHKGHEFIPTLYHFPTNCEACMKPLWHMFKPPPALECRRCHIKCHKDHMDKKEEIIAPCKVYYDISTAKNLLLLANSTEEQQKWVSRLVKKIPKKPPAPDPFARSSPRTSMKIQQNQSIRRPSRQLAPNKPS", "assay": "Inhibition of recombinant ROCK-II (unknown origin)"}, "[32]": {"target": "Serine/threonine-protein kinase Sgk1 (Homo sapiens, UniProt O00141)", "assay": "Inhibition of recombinant SGK (unknown origin)"}, "[33]": {"system": "BaF3", "assay": "cells", "type": "functional, cell-based", "conditions": "Mus musculus, BaF3, 72 h", "remark": "listed apart in the source"}, "[34]": {"assay": "Inhibition of recombinant Akt (unknown origin)", "set-up": "species or system Homo sapiens"}, "[35]": {"target": "Serine/threonine-protein kinase Chk1 (Homo sapiens, UniProt O14757)", "sequence (O14757 whole entry)": "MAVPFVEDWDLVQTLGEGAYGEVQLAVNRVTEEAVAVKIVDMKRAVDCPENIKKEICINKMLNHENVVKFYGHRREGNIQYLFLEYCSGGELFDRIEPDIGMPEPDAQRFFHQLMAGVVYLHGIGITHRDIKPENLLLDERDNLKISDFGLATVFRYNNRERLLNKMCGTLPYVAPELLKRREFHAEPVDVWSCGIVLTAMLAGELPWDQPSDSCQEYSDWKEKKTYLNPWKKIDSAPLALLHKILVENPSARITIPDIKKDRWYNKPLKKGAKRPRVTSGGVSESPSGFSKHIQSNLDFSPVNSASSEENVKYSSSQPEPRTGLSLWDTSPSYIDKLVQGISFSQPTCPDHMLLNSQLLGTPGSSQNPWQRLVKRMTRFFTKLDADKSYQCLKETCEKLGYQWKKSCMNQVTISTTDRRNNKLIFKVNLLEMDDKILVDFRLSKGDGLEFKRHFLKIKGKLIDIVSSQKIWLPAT", "assay": "Inhibition of recombinant CHK1 (unknown origin)"}, "[36]": {"target": "Dual specificity mitogen-activated protein kinase kinase 1 (Homo sapiens, UniProt Q02750)", "sequence (Q02750 whole entry)": "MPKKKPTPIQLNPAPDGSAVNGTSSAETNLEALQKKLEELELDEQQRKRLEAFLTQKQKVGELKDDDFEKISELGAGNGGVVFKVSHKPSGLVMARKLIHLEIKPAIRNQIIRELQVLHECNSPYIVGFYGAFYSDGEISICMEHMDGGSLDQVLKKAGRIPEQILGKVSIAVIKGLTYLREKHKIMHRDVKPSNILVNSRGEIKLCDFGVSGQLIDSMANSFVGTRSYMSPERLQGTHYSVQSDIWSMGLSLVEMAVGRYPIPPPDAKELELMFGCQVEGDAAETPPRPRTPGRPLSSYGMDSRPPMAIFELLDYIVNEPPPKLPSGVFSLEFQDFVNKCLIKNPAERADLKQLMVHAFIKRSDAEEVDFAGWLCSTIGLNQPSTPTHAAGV", "assay": "Inhibition of recombinant MEK1 (unknown origin)"}, "[37]": {"system": "BaF3", "assay": "cells", "type": "functional, cell-based", "conditions": "Mus musculus, BaF3, 72 h", "remark": "listed apart in the source"}, "[38]": {"target": "Mitogen-activated protein kinase 14 (Homo sapiens, UniProt Q16539)", "sequence (Q16539 whole entry)": "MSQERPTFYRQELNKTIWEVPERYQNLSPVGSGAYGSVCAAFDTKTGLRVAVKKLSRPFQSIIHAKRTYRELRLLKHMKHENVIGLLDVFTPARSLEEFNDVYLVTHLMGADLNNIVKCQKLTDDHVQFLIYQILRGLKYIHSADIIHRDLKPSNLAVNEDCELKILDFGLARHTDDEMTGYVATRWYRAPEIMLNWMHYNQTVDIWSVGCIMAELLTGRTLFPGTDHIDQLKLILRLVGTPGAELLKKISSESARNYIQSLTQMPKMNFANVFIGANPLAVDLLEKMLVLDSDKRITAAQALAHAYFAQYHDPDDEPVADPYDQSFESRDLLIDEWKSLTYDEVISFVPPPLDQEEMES", "assay": "Inhibition of recombinant SAPK2a/p38 (unknown origin)"}, "[39]": {"assay": "cells", "type": "functional, cell-based", "conditions": "Homo sapiens, NCI-H1781, 72 h"}, "[40]": {"system": "NIH3T3", "conditions": "Mus musculus, dose 1-10000 nmol/L, time 6.25 hrs"}},
  "note": "The source made the active and inactive calls. The rule behind the calls is not given here.",
  "data": [
    {"smiles": "COc1cc2ncnc(Nc3ccc(F)c(Cl)c3)c2cc1NC(=O)/C=C/CN1CCCCC1", "note": "[DACOMITINIB ANHYDROUS]", "values": [
      {"measurement": "IC50", "setting": "[1]", "result": 3, "unit": "nM"},
      {"measurement": "IC50", "setting": "[2]", "result": 63, "unit": "nM"},
      {"measurement": "IC50", "setting": "[3]", "result": "> 10000", "unit": "nM"},
      {"measurement": "IC50", "setting": "[4]", "result": 240, "unit": "nM"},
      {"measurement": "IC50", "setting": "[5]", "result": "> 10000", "unit": "nM"},
      {"measurement": "IC50", "setting": "[6]", "result": 137, "unit": "nM"},
      {"measurement": "inhibition", "setting": "[7]", "result": "Active"},
      {"measurement": "IC50", "setting": "[8]", "result": "> 10000", "unit": "nM"},
      {"measurement": "Activity", "setting": "[9]", "result": "Active"},
      {"measurement": "IC50", "setting": "[10]", "result": 4, "unit": "nM"},
      {"measurement": "IC50", "setting": "[11]", "result": 270, "unit": "nM"},
      {"measurement": "IC50", "setting": "[12]", "result": "> 10000", "unit": "nM"},
      {"measurement": "IC50", "setting": "[13]", "result": 160, "unit": "nM"},
      {"measurement": "IC50", "setting": "[14]", "result": 83, "unit": "nM"},
      {"measurement": "IC50", "setting": "[15]", "result": "> 10000", "unit": "nM"},
      {"measurement": "IC50", "setting": "[16]", "result": "> 10000", "unit": "nM"},
      {"measurement": "IC50", "setting": "[17]", "result": "> 10000", "unit": "nM"},
      {"measurement": "Activity", "setting": "[18]", "result": "Active"},
      {"measurement": "IC50", "setting": "[19]", "result": "> 10000", "unit": "nM"},
      {"measurement": "IC50", "setting": "[20]", "result": 2, "unit": "nM"},
      {"measurement": "IC50", "setting": "[21]", "result": 2, "unit": "nM"},
      {"measurement": "IC50", "setting": "[22]", "result": "> 10000", "unit": "nM"},
      {"measurement": "IC50", "setting": "[23]", "result": 2, "unit": "nM"},
      {"measurement": "IC50", "setting": "[24]", "result": 1.4, "unit": "nM"},
      {"measurement": "IC50", "setting": "[25]", "result": 119, "unit": "nM"},
      {"measurement": "IC50", "setting": "[26]", "result": 1.6, "unit": "nM"},
      {"measurement": "IC50", "setting": "[27]", "result": "> 10000", "unit": "nM"},
      {"measurement": "IC50", "setting": "[28]", "result": "> 40000", "unit": "nM"},
      {"measurement": "IC50", "setting": "[29]", "result": "> 40000", "unit": "nM"},
      {"measurement": "IC50", "setting": "[30]", "result": "> 10000", "unit": "nM"},
      {"measurement": "IC50", "setting": "[31]", "result": "> 10000", "unit": "nM"},
      {"measurement": "IC50", "setting": "[32]", "result": "> 10000", "unit": "nM"},
      {"measurement": "IC50", "setting": "[33]", "result": 300, "unit": "nM"},
      {"measurement": "IC50", "setting": "[34]", "result": "> 40000", "unit": "nM"},
      {"measurement": "IC50", "setting": "[35]", "result": "> 10000", "unit": "nM"},
      {"measurement": "IC50", "setting": "[36]", "result": "> 40000", "unit": "nM"},
      {"measurement": "IC50", "setting": "[37]", "result": 230, "unit": "nM"},
      {"measurement": "IC50", "setting": "[38]", "result": "> 10000", "unit": "nM"},
      {"measurement": "IC50", "setting": "[39]", "result": 275, "unit": "nM"},
      {"measurement": "inhibition", "setting": "[40]", "result": "Active"}
    ]}
  ]
}
